Bioassay records from PubChem.
Sampled rows, rich in hits. Any-hit rate of the full collection: about 1.6%.
TRAIL sens C8 – caspase-8 TRAIL sensitization; 1% of 360,000 active; NB7+C8 cells + TRAIL, ATPlite viability luminescence; inhibition (viability loss, TRAIL sensitization), % at 10 µM; AID 624354;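 active = compounds causing at least 50% loss of cell viability in the single-dose screen, relative to plate controls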
PPC-1+TRAIL kill – compounds killing PPC-1 cancer cells with TRAIL present (potentiator screen, no TRAIL-free arm). PPC-1 cells + TRAIL, ATPLite viability luminescence. cell killing (% activity), % at 4 µM or 5 µM. 0.41% of 220,000 active. AID 1443;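 active = cell killing above 50% in the first pass at 4 µM, then a duplicate retest at 5 µM averaging 50% or more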;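 also: plate controls were cells with TRAIL plus DMSO for no effect and medium-only wells lacking cells for full effect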
FLuc act counter – firefly luciferase counter-screen for stimulation assays | ATPlite luciferase biochemical, luminescence, 10 min; 0 = ATP-free wells, 1 = DMSO control | 200,000 tested, under 10 active | activation factor at 10 µM;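 active = luciferase activation factor, scaled between plate controls, of at least 2 with compound at 10 µM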
Target sequence (P08659 whole entry, looked up): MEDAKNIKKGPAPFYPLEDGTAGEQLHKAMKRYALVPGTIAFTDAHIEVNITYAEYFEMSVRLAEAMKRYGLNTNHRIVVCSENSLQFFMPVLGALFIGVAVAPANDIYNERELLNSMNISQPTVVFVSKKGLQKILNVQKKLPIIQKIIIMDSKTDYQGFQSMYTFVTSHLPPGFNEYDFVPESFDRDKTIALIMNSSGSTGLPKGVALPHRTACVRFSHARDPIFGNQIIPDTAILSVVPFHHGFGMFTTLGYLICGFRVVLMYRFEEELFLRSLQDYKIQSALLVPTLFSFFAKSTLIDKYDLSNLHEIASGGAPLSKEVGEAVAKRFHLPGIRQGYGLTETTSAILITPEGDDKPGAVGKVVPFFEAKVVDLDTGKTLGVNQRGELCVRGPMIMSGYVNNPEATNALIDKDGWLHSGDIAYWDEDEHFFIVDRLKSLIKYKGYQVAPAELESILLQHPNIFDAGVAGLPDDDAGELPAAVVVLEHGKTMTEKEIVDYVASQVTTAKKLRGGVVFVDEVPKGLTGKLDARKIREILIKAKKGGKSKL
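Material: luciferase plus luciferin reagent, cell-free. Medium: PBS buffer for ATP. Also added: ATP substrate, dispensed from a 10.24 µM working solution in PBS. Doses: test compounds dosed from 2 mM stocks in 100% DMSO. Incubation: 10 min post-reagent at room temperature. Technique: light output (luminescence). Read-out basis: luminescence gain marking luciferase activators.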
FLuc inh counter – counter-screen for luciferase assay inhibitors: firefly luciferase inhibition | AID 1006 | 1.5% of 200,000 active | ATPLite firefly luciferase biochemical luminescence, 10 min | P08659 | inhibition, % at 10 µM;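 active = inhibition above about 50% when tested at 10 µM, limit read from the data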
PPC1 cytotox – kills PPC-1 cells; shares compounds with PPC-1+TRAIL kill; PPC-1 viability, ATPlite luminescence, overnight; cytotoxicity, % at 5 µM; 50% of 1,200 active;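 active = reconfirmed compounds whose average cytotoxicity reaches 50% or more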;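 also: 0% = DMSO-treated cells and 100% = wells holding medium but no cells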
Numbers without * were called inactive; x = no result given.

SMILES | TRAIL sens C8 | PPC-1+TRAIL kill | FLuc act counter | FLuc inh counter | PPC1 cytotox
O=c1cc(-c2ccccc2)oc2ccc(Br)cc12 | 36.9 | x | x | x | x
Cc1ccc2nc(NC(=O)c3ccccn3)sc2c1 | 90.7* | 90.9* | 0 | 95.3* | 88.8*
CCn1cc(-c2cc(C(=O)O)c3ccccc3n2)cn1 | 62.4* | 51.3* | 0.2 | 82.6* | 54.8*
CC(=O)N1CCN(c2ccc(NC(=O)c3ccc4c(c3)OCCO4)cc2)CC1 | -6.1 | -10.6 | 0.9 | 5.9 | x
CCNc1nc(OC)nc(SCC(=O)Nc2ccccc2)n1 | 0.8 | 22.4 | 1 | -2.6 | x
COc1ccc(N/C=C2\CCc3ccccc3C2=O)cc1 | 86.2* | 72.0* | 0.1 | 92.2* | 72.4*
CC(=O)Oc1ccc(/C=C2/CCc3ccccc3C2=O)cc1 | 76.3* | 38.4 | x | x | 44.0
CCCCn1c(N)c(N(CC(C)C)C(=O)CCN2C(=O)C3CC=CCC3C2=O)c(=O)[nH]c1=O (configuration not stated) | 1.1 | x | x | x | x
COc1cccc(/C=N/Nc2nccnc2Cl)c1O | 71.9* | 45.0 | 0.2 | 83.8* | 49.8
COc1ccc(NC(=O)c2cccc(NC(=O)c3ccccc3)c2)cc1 | -0.9 | x | x | x | x
Cc1ccc2c(c1)c1c3n2CCN(C(=O)CCl)C3CCC1 (configuration not stated) | 29.7 | x | x | x | x
C[C@H](CO)N1C[C@H](C)[C@@H](CN(C)S(=O)(=O)c2cccs2)Oc2c(NC(=O)CCC(F)(F)F)cccc2C1=O | -5.1 | x | x | x | x
CCc1ccc(-c2cc(C(=O)Nn3cnnc3)c3ccccc3n2)cc1 | 93.4* | 97.0* | 0 | 98.0* | 97.0*
O=C(c1ccc2c3n(nc2c1)-c1ccccc1CO3)N1CCOCC1 | 51.5* | 45.4 | x | x | 49.1
CCN(C[C@H]1N[C@@](Cc2ccccc2)(C(=O)OC)[C@H]2C(=O)N(Cc3ccccc3)C(=O)[C@@H]12)C(=O)Nc1ccc(C(F)(F)F)cc1 | 38.7 | x | x | x | x
N/C(=N\OC(=O)c1cc(Cl)ccc1Cl)c1ccccn1 | 62.7* | 54.9* | 0.3 | 74.9* | 58.1*
N/C(=N\OC(=O)c1cccs1)C1(c2ccc(Cl)cc2Cl)CC1 | -1.3 | 15.4 | x | x | x
O=C(CS(=O)(=O)Cc1ccccc1)c1ccccc1 | -8.5 | x | x | x | x
CC1CCCCC1NC(=O)CN1CCN(S(=O)(=O)c2ccc(Br)s2)CC1 (configuration not stated) | 4.9 | x | x | x | x
CC1(C(=O)NS(=O)(=O)c2cccc(Cl)c2)CCN1C(=O)C1CCCCC1 (configuration not stated) | -11.6 | x | x | x | x
COc1ccc(NC(=O)C2(C)CCCN2C(=O)C(C)C)cc1OC (configuration not stated) | 5.9 | x | x | x | x
O=c1c(O)c(-c2cccs2)oc2ccc(Cl)cc12 | 10.6 | 2.1 | 1 | -2.9 | 6.0
CCC/C=N/NC(=O)c1cc(-c2ccccc2)nc2ccccc12 | -0.5 | 8.5 | 1 | 4.0 | x
Cc1ccc(-c2cc(=O)c3cc(Cl)ccc3[nH]2)cc1 | x | 64.7* | 0.4 | 56.9* | 60.3*
O[C@@H](c1cc(C(F)(F)F)nc2c(C(F)(F)F)cccc12)[C@H]1CCCCN1 | 22.4 | x | x | x | x
SMILES | TRAIL sens C8 | PPC-1+TRAIL kill | FLuc act counter | FLuc inh counter | PPC1 cytotox
CC(C)NC(=O)c1cc(C2CCCCN2S(=O)(=O)c2cccs2)on1 (configuration not stated) | -0.5 | x | x | x | x
O=S(=O)(c1cccc(-c2nc3ccccc3s2)c1)N1CCCC1 | 2.6 | 9.6 | 1 | -1.9 | 7.5
Brc1cccc(-c2cnco2)c1 | -0.3 | 12.3 | 1 | -1.0 | x
COc1cc(/C=C/C(=O)OCN2C(=O)c3ccccc3C2=O)ccc1OC(F)F | -5.1 | x | x | x | x
O=C(Nc1cccnc1)c1cc(-c2ccc(Cl)c(Cl)c2)on1 | -3.9 | x | x | x | x
COc1ccc2c(c1)CCc1c(C(=O)NCc3ccco3)noc1-2 | 2.3 | 15.9 | 0.9 | 8.9 | 11.1
COc1cc2[nH]c(-c3ccc(C)cc3)cc(=O)c2cc1OC | -9.8 | 10.9 | 0.7 | 26.6 | x
O=C(/C=C\Nc1cccc(F)c1)c1ccc2c(c1)OCO2 | 72.0* | 73.8* | 0.1 | 89.5* | 70.9*
CC(C)(C)C(=O)Nc1cc2nn(-c3ccccc3)nc2cc1Cl | 93.1* | 96.2* | 0 | 97.1* | 96.3*
COc1ccc(-c2cc(=O)c3cc(OC)ccc3o2)cc1 | 65.6* | 66.2* | 0.2 | 78.5* | 68.2*
COc1ccccc1OC(C)C(=O)Nc1nc(-c2ccc(S(=O)(=O)N3CCOCC3)cc2)cs1 (configuration not stated) | 0.4 | 5.1 | 1 | -3.4 | x
COc1ccc(O)c(C(=O)CC(=O)c2ccc(F)cc2)c1 | 80.1* | 79.5* | 0.8 | 20.6 | 75.4*
O=C(Nc1cccc(OC(F)(F)F)c1)C1Cc2c(-c3cccc(F)c3)ccnc2O1 (configuration not stated) | 4.9 | x | x | x | x
CCC(=O)NC(c1cccs1)c1ccc2cccnc2c1O (configuration not stated) | 47.6 | 28.2 | 1 | 3.5 | 21.7
Cc1nc2cc(Oc3nc(NCCN(C)C)nc4ccsc34)ccc2s1 | 9.4 | x | x | x | x
CC(C)(C)c1ccc(-c2cc(C(=O)NNC(=O)Nc3ccccc3)c3ccccc3n2)cc1 | 68.4* | 64.5* | 0.2 | 77.3* | 60.6*
COCCSc1ccccc1C(=O)NCc1ccc(S(N)(=O)=O)cc1 | 4.2 | 6.0 | 1 | -1.5 | 7.0
COc1ccc(-c2cn3cc(C)ccc3n2)cc1F | 72.8* | 74.0* | 0.1 | 93.4* | 74.4*
COc1ccc(NC(=O)c2nc3ccccc3s2)cc1 | 46.4 | 36.0 | 0.4 | 60.9* | 39.0
CCC(=O)n1nc(-c2ccc(Cl)cc2)nc1N | -0.2 | 0.1 | 1.1 | -5.4 | x
COc1ccc(C(=O)N/N=C(\C)c2cccc(NC(=O)c3ccc(F)cc3)c2)c(OC)c1 | 38.7 | x | x | x | x
CC(/C=N/NC(=O)c1ccc(Br)cc1)=C\c1ccccc1 | 16.1 | 19.8 | 0.8 | 19.5 | x
CN1CCN(C(=O)c2ccc(-c3ccc(F)c(F)c3)c3ccoc23)CC1 | -7.7 | x | x | x | x
CCOC(=O)C1=CN(Cc2ccco2)S(=O)(=O)N(C)C1c1ccc2ccccc2c1 (configuration not stated) | 3.4 | x | x | x | x
N/C(Cc1ccc(Cl)cc1Cl)=N\OC(=O)c1ccccc1 | 1.0 | -1.3 | 1 | -4.8 | x
SMILES | TRAIL sens C8 | PPC-1+TRAIL kill | FLuc act counter | FLuc inh counter | PPC1 cytotox
CN(C)S(=O)(=O)c1ccc(C(=O)OCC2CCCO2)cc1 (configuration not stated) | 2.2 | x | x | x | x
COc1ccc(N2CCN(c3nc(=S)n(-c4ccccc4)c(C)c3C(C)=O)CC2)cc1 | 21.7 | -7.4 | 1.1 | -6.5 | 7.8
CC(=O)NCCn1c(SCc2cccc([N+](=O)[O-])c2)nc2ccccc2c1=O | -9.5 | 6.0 | 1.1 | -7.3 | x
CCOC(=O)C1(C)CCN1C(=O)c1ccc(C(C)(C)C)cc1 (configuration not stated) | 3.3 | x | x | x | x
CCCn1nc(NC(=O)c2ccco2)c2cc3cc(C)ccc3nc21 | 3.5 | 24.9 | x | x | x
O=C(NCCCN1CCCC1=O)c1cccc(C(F)(F)F)c1 | -8.8 | 0.8 | 1 | -3.6 | -2.6
CCOc1ccc(C(=O)Nc2ccccc2C(=O)O)cc1 | 74.6* | 61.9* | 0.1 | 92.6* | 61.5*
Cc1ccc2[nH]c(-c3ccccc3)cc(=O)c2c1 | 52.5* | 69.0* | 0.1 | 85.7* | 67.7*
Cc1ccc(-n2nc3c(=O)n(CC(=O)NC4CCCCCC4)nc(C)c3c2C)cc1 | -10.1 | x | x | x | x
COc1ccc(N/N=C/c2c(C(=O)O)ccc3ccccc23)cc1 | -7.3 | 42.9 | x | x | 38.3
